Measured values as given in ChEMBL document CHEMBL1123408, “Influence of alkyl-chain fluorination on the action of mammary tumor inhibiting 2,3-bis(hydroxyphenyl)butanes and 2,3-bis(hydroxyphenyl)but-2-enes” (1986).
“And” between values parts separate entries of the source, which are not always exact repeats. Equal entries are not always repeated. Blank lines part the entries; values can stand above or below the molecule they belong to.

Tests used:
Rattus norvegicus [1] = test: Initial tumor number in DMBA-Induced Hormone-Dependent Mammary Carcinoma in rats at 36 mg/kg dose; format: functional
[2] = biological target: T1, Estrogen receptor (Mus musculus) (UniProt O08537+P19785); test: (§1) Uterotrophic effect in mice at 10 ug dose; format: functional, tissue-based; parameters: unit not given here; details: Uterus
T1 sequence (O08537 whole entry, looked up): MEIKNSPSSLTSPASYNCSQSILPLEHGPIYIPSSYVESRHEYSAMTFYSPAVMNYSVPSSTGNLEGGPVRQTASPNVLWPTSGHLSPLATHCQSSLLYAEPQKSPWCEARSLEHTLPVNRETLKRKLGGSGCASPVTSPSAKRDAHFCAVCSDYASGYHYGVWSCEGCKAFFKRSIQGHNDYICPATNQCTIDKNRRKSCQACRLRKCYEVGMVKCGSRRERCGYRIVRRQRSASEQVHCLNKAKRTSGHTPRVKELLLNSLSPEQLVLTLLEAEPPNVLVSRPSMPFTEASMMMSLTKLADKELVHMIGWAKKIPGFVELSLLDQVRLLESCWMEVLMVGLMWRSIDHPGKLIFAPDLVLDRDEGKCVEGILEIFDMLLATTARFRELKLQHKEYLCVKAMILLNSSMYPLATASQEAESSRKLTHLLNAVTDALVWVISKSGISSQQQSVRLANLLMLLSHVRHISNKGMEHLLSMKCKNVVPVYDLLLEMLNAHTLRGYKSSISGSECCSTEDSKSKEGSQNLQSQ
T1 sequence (P19785 whole entry, looked up): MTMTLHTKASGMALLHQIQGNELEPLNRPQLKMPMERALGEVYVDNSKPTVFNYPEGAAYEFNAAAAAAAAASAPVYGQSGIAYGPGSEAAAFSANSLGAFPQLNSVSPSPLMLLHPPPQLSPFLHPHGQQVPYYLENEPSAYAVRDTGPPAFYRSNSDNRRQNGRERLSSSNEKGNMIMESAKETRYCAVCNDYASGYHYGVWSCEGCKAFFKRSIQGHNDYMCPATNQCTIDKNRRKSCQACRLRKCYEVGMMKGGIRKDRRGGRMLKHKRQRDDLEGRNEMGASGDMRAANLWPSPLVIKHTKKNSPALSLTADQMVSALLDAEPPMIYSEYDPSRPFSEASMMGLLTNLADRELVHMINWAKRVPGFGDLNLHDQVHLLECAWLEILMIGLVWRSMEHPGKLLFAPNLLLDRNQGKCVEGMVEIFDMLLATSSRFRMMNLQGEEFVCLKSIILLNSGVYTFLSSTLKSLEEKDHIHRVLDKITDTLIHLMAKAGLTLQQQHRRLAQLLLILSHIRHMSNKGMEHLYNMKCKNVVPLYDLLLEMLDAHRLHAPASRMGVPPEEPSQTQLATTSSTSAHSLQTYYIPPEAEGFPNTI
Method in brief: (§2)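 Immature female NMRI mice, 20 days old, 10 per group, given daily sc injections of 0.1 mL olive oil solution for 3 days. Uteri removed 24 h after the last dose, fixed in Bouin's solution, washed, dried and weighed. Antiestrogenic testing measured inhibition of estrone-stimulated uterine growth.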

Rattus norvegicus [3] = test: Percent change in total tumor area in DMBA-Induced Hormone-Dependent Mammary Carcinoma rats at 72 mg/kg dose; format: functional
Rattus norvegicus [4] = test: Percent progression in DMBA-Induced Hormone-Dependent Mammary Carcinoma in rats at 18 mg/kg dose; format: functional
Rattus norvegicus [5] = test: Final tumor number in DMBA-Induced Hormone-Dependent Mammary Carcinoma in rats at 36 mg/kg dose; format: functional
Rattus norvegicus [6] = test: Percent unchanged tumors in DMBA-Induced Hormone-Dependent Mammary Carcinoma in rats at 36 mg/kg dose; format: functional
[7] = biological target: T1, Estrogen receptor (Mus musculus); test: Uterotrophic effect in mice at 0.1 ug dose; format: functional, tissue-based; parameters: unit not given here; details: Uterus; method in brief: as §2
[8] = biological target: T1, Estrogen receptor (Mus musculus); test: Uterotrophic effect in BD2F mice bearing transplantable hormone dependent MXT at 13.84 mg dose; format: functional, tissue-based
Method in brief: (§3)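 MXT-bearing female BD2F1 mice (10 per group) dosed sc in olive oil three times weekly for 6 weeks from the day after tumor transplantation. Uteri excised at sacrifice and dry weight determined; values given as mean ± SD.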

Rattus norvegicus [9] = test: Final tumor number in DMBA-Induced Hormone-Dependent Mammary Carcinoma in rats at 18 mg/kg dose; format: functional
Rattus norvegicus [10] = test: Percent unchanged tumors in DMBA-Induced Hormone-Dependent Mammary Carcinoma in rats at 72 mg/kg dose; format: functional
[11] = biological target: T1, Estrogen receptor (Mus musculus); test: (§4) Uterotrophic effect in mice at 0 ug dose; format: functional, tissue-based; parameters: unit not given here; details: Uterus; method in brief: as §2
Rattus norvegicus [12] = test: Percent partial remission in DMBA-Induced Hormone-Dependent Mammary Carcinoma in rats at 18 mg/kg dose; format: functional
Rattus norvegicus [13] = test: Percent change in body weight in DMBA-Induced Hormone-Dependent Mammary Carcinoma rats at 72 mg/kg dose; format: functional
Rattus norvegicus [14] = test: Percent change in total tumor area in DMBA-Induced Hormone-Dependent Mammary Carcinoma rats at 36 mg/kg dose; format: functional
Mus musculus [15] = organism: Mus musculus; test: Relative average tumor wet weight in treated compared to untreated mice at 2.77 mg dose; format: functional
Method in brief: (§5)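 Syngeneic female BD2F1 mice (8–10 weeks) received sc trocar implants of 1–2-mm³ MXT tumor pieces, 10 per group. Treatment began the next day: sc doses in olive oil (solution or suspension), three times weekly for 6 weeks. Tamoxifen-treated control group included. Tumor wet weight measured at sacrifice; expressed as % T/C versus untreated controls.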

Rattus norvegicus [16] = test: Percent complete remission in DMBA-Induced Hormone-Dependent Mammary Carcinoma in rats at 72 mg/kg dose; format: functional
[17] = biological target: T1, Estrogen receptor (Mus musculus); test: (§6) Uterotrophic effect in mice at 1000 ug dose; format: functional, tissue-based; parameters: unit not given here; details: Uterus; method in brief: as §2
Rattus norvegicus [18] = test: Final tumor number in DMBA-Induced Hormone-Dependent Mammary Carcinoma in rats at 72 mg/kg dose; format: functional
Rattus norvegicus [19] = test: Percent change in total tumor area in DMBA-Induced Hormone-Dependent Mammary Carcinoma rats at 18 mg/kg dose; format: functional
Rattus norvegicus [20] = test: Percent progression in DMBA-Induced Hormone-Dependent Mammary Carcinoma in rats at 72 mg/kg dose; format: functional
[21] = biological target: T1, Estrogen receptor (Mus musculus); test: Uterotrophic effect in mice at 5000 ug dose; format: functional, tissue-based; details: Uterus, in the assay text read “50 ug” for “5000 ug”; method in brief: as §2
Rattus norvegicus [22] = test: Percent partial remission in DMBA-Induced Hormone-Dependent Mammary Carcinoma in rats at 36 mg/kg dose; format: functional
[23] = biological target: T1, Estrogen receptor (Mus musculus); test: (§7) Uterotrophic effect in mice at 1 ug dose; format: functional, tissue-based; details: Uterus; method in brief: as §2
[24] = biological target: T1, Estrogen receptor (Mus musculus); test: (§8) Uterotrophic effect in mice at 100 ug dose; format: functional, tissue-based; parameters: unit not given here; details: Uterus; method in brief: as §2
Rattus norvegicus [25] = test: Percent complete remission in DMBA-Induced Hormone-Dependent Mammary Carcinoma in rats at 36 mg/kg dose; format: functional
Mus musculus [26] = organism: Mus musculus; test: Relative average tumor wet weight in treated compared to untreated mice at 13.84 mg dose; format: functional
Method in brief: (§9)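 MXT mammary tumor pieces of 1-2 mm³ from syngeneic donors were implanted sc by trocar into female BD2F₁ mice aged 8-10 weeks (20.0 ± 1.7 g), groups of 10. From the next day, compound in olive oil was given sc three times weekly for 6 weeks. Tumor wet weight was measured at the end and expressed as % T/C.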

[27] = biological target: T1, Estrogen receptor (Mus musculus); test: Uterotrophic effect in mice at 500 ug dose; format: functional, tissue-based; parameters: unit not given here; details: Uterus; method in brief: as §2
[28] = biological target: T1, Estrogen receptor (Mus musculus); test: as §4; format: functional, tissue-based; parameters: unit not given here; details: Uterus; method in brief: as §2; remark: listed apart in the source
Rattus norvegicus [29] = test: Percent unchanged tumors in DMBA-Induced Hormone-Dependent Mammary Carcinoma in rats at 18 mg/kg dose; format: functional
Rattus norvegicus [30] = test: Initial tumor number in DMBA-Induced Hormone-Dependent Mammary Carcinoma in rats at 72 mg/kg dose; format: functional
Rattus norvegicus [31] = test: Percent partial remission in DMBA-Induced Hormone-Dependent Mammary Carcinoma in rats at 72 mg/kg dose; format: functional
[32] = biological target: T1, Estrogen receptor (Mus musculus); test: Uterotrophic effect in BD2F mice bearing transplantable hormone dependent MXT at 2.76 mg dose; format: functional, tissue-based; details: Uterus; method in brief: as §3
Rattus norvegicus [33] = test: Initial tumor number in DMBA-Induced Hormone-Dependent Mammary Carcinoma in rats at 18 mg/kg dose; format: functional
Rattus norvegicus [34] = test: Percent change in body weight in DMBA-Induced Hormone-Dependent Mammary Carcinoma rats at 18 mg/kg dose; format: functional
[35] = biological target: T1, Estrogen receptor (Mus musculus); test: Uterotrophic effect in mice at 5 ug dose; format: functional, tissue-based; details: Uterus; method in brief: as §2
Rattus norvegicus [36] = test: Percent complete remission in DMBA-Induced Hormone-Dependent Mammary Carcinoma in rats at 18 mg/kg dose; format: functional
Rattus norvegicus [37] = test: Percent change in body weight in DMBA-Induced Hormone-Dependent Mammary Carcinoma rats at 36 mg/kg dose; format: functional
Rattus norvegicus [38] = test: Percent progression in DMBA-Induced Hormone-Dependent Mammary Carcinoma in rats at 36 mg/kg dose; format: functional
[39] = biological target: T1, Estrogen receptor (Mus musculus); test: as §6; format: functional, tissue-based; details: Uterus; method in brief: as §2
[40] = biological target: T1, Estrogen receptor (Mus musculus); test: as §8; format: functional, tissue-based; details: Uterus; method in brief: as §2
[41] = biological target: T1, Estrogen receptor (Mus musculus); test: Uterotrophic effect in mice at 25 ug dose; format: functional, tissue-based; parameters: unit not given here; details: Uterus; method in brief: as §2
[42] = biological target: T1, Estrogen receptor (Mus musculus); test: as §8; format: functional, tissue-based; parameters: unit not given here; details: Uterus; method in brief: as §2; remark: listed apart in the source
[43] = biological target: T1, Estrogen receptor (Mus musculus); test: Uterotrophic effect in BD2F mice bearing transplantable hormone dependent MXT at 2.77 mg dose; format: functional, tissue-based; method in brief: as §3
[44] = biological target: T1, Estrogen receptor (Mus musculus); test: Anti-uterotrophic effect in mice at 25 ug dose; format: functional
Method in brief: (§10)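 Immature female NMRI mice, 20 days old (14.5 ± 1.2 g), randomized into groups of 10. Each received a daily sc injection of compound in 0.1 mL olive oil for 3 days, given together with estrone. Uteri were taken 24 h after the last injection, fixed in Bouin's solution, washed, dried and weighed. The read-out was inhibition of estrone-stimulated uterine growth.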

[45] = biological target: T1, Estrogen receptor (Mus musculus); test: Anti-uterotrophic effect in mice at 5 ug dose; format: functional; method in brief: as §10
[46] = biological target: T1, Estrogen receptor (Mus musculus); test: as §7; format: functional, tissue-based; parameters: unit not given here; details: Uterus; method in brief: as §2
[47] = biological target: T1, Estrogen receptor (Mus musculus); test: Uterotrophic effect in BD2F mice bearing transplantable hormone dependent MXT at 13.80 mg dose; format: functional, tissue-based; details: Uterus; method in brief: as §3
Mus musculus [48] = organism: Mus musculus; test: Relative average tumor wet weight in treated compared to untreated mice at 13.80 mg dose; format: functional; method in brief: as §9
[49] = biological target: T1, Estrogen receptor (Mus musculus); test: Anti-uterotrophic effect in mice at 500 ug dose; format: functional; method in brief: as §10
[50] = biological target: T1, Estrogen receptor (Mus musculus); test: as §1; format: functional, tissue-based; details: Uterus; method in brief: as §2
Mus musculus [51] = organism: Mus musculus; test: Relative average tumor wet weight in treated compared to untreated mice at 2.76 mg dose; format: functional; method in brief: as §5

Effect [2]: 12.4
Effect [7]: 38.5 [middle of 4 runs]
Effect ([8]; Uterus): 73.5
Effect [11]: 11.2 and 9.9 and 10.5
Effect [17]: 13.1
Effect [21]: 34.3
Effect [23]: 11.7
Effect [24]: 12.6
Effect [27]: 29
Effect [28]: 11.9
Effect [32]: 86.9
Effect [35]: 36.5
Compound: C[C@H](c1cccc(O)c1)[C@@H](C)c1cccc(O)c1
No. of tumors (Rattus norvegicus [1]): 22
Change in tumor area % (Rattus norvegicus [3]): 6%
Tumors (Rattus norvegicus [4]): 51%
No. of tumors (Rattus norvegicus [5]): 12
Tumors (Rattus norvegicus [6]): 38%
No. of tumors (Rattus norvegicus [9]): 16
Tumors (Rattus norvegicus [10]): 16%
Tumors (Rattus norvegicus [12]): 11%
Change in weight (Rattus norvegicus [13]): 0.9%
Change in tumor area % (Rattus norvegicus [14]): 105%
TC (Mus musculus [15]): 106%
Tumors (Rattus norvegicus [16]): 34%
No. of tumors (Rattus norvegicus [18]): 22
Change in tumor area % (Rattus norvegicus [19]): 188%
Tumors (Rattus norvegicus [20]): 25%
Tumors (Rattus norvegicus [22]): 9%
Tumors (Rattus norvegicus [25]): 29%
TC (Mus musculus [26]): 66.5%
Tumors (Rattus norvegicus [29]): 24%
No. of tumors (Rattus norvegicus [30]): 26
Tumors (Rattus norvegicus [31]): 25%
No. of tumors (Rattus norvegicus [33]): 21
Change in weight (Rattus norvegicus [34]): 2.4%
Tumors (Rattus norvegicus [36]): 14%
Change in weight (Rattus norvegicus [37]): 1.6%
Tumors (Rattus norvegicus [38]): 24%

Effect [2]: 28
Effect [39]: 34.8
Effect [40]: 42.2
Effect [41]: 36
Effect [7]: 17.7
Uterus effect [8]: 77.6
Effect [11]: 14.8
Effect [42]: 45.1
Uterus effect [43]: 79.9
inhibition [44]: 14.1%
Effect [27]: 56.5
Effect [28]: 11.8
inhibition [45]: 23.8%
Effect [46]: 22.6
Effect [35]: 33.6
Compound: C[C@H](c1ccc(O)cc1)[C@@H](C)c1ccc(O)cc1
TC (Mus musculus [15]): 68.5%
TC (Mus musculus [26]): 23.1%

Effect [47]: 88.4
Effect [41]: 42.3
Effect [11]: 12.9
Effect [42]: 43.5
Effect [17]: 12.8
inhibition [49]: 27.2%
Effect [50]: 12.2
Effect [24]: 13.8
Effect [27]: 33.1
Effect [28]: 13.3
Effect [32]: 80.7
Effect [35]: 37.2
Compound: C/C(=C(/C)c1cccc(O)c1)c1cccc(O)c1
TC (Mus musculus [48]): 69.9%
TC (Mus musculus [51]): 88%

Effect [2]: 25.4
Effect [47]: 70.4
Effect [41]: 32
Effect [11]: 14.8
Effect [42]: 39.8
inhibition [44]: 30.1%
Effect [17]: 41.8
Effect [23]: 20.6
Effect [24]: 35.9
Effect [27]: 48.7
Effect [28]: 16.7
Effect [32]: 74.7
Effect [35]: 39.2
Compound: C/C(=C(/C)c1ccc(O)cc1)c1ccc(O)cc1 [DIMETHYLSTILBESTROL]
TC (Mus musculus [48]): 46.2%
TC (Mus musculus [51]): 69.5%
